Reference: publication PMC5456262 (Biochemistry, 2017)
Several values for one entry are separate records, joined by “and”; a condition that tells them apart may be missing. Equal values may be shown once.

Key:
[1] = molecular target: LacY mutant 32C/245C (I32C/N245C) (Escherichia coli, UniProt P02920, I32C/N245C); assay: biochemical; type: binding
[2] = molecular target: LacY mutant 32C/245C (I32C/N245C) reconstituted into PL (Escherichia coli, UniProt P02920, I32C/N245C); assay: biochemical; type: binding
[3] = molecular target: LacY mutant 35C/245C (H35C/N245C) (Escherichia coli, UniProt P02920, H35C/N245C); assay: NPG binding to mutant 35C/245C solubilized in DDM, stopped-flow Trp151→NPG FRET
I32C LacY = I32C LacY (Escherichia coli, UniProt P02920, I32C); assay: NPG binding to control single-Cys mutant I32C, stopped-flow; details: Figure S3
H35C LacY = H35C LacY (Escherichia coli, UniProt P02920, H35C); assay: NPG binding to control single-Cys mutant H35C, stopped-flow; details: Figure S3
N245C LacY = N245C LacY (Escherichia coli, UniProt P02920, N245C); assay: NPG binding to control single-Cys mutant N245C, stopped-flow; details: Figure S3
[4] = molecular target: LacY control mutants I32C, H35C, or N245C; assay: Galactoside; type: binding, Escherichia coli; details: range over three control mutants, presence or absence of Cu^2+
How it was run: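 Purified LacY single-Cys mutants were pretreated with CuSO4 (oxidizing) or 10 mM TCEP (reducing) for 10 min at room temperature, with stopped-flow final TCEP at 2 mM. Buffer was 50 mM NaPi pH 7.5, with 0.02% DDM for detergent-solubilized protein. Protein was preincubated 5 min with NPG at varied concentrations, then mixed by stopped-flow with 15 mM TDG. Trp151→NPG FRET was read at ex 295/em 340 nm, and single-exponential fits gave koff.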

[5] = molecular target: mutant 32C/245C LacY–Nb9065 complex in PL (Escherichia coli, UniProt P02920, I32C/N245C); type: binding
WT LacY in PL = details: cited from earlier work
[6] = DDM, Cu^2+, directly measured NPG binding rates
[7] = Kd^app calculated = Kd(1 + kr/kf), DDM, cross-linked with Cu^2+
[8] = read-out: kon from two-step conformational selection fit

LacY mutant 32C/245C (I32C/N245C) reconstituted into PL, sequence (P02920 whole entry I32C/N245C): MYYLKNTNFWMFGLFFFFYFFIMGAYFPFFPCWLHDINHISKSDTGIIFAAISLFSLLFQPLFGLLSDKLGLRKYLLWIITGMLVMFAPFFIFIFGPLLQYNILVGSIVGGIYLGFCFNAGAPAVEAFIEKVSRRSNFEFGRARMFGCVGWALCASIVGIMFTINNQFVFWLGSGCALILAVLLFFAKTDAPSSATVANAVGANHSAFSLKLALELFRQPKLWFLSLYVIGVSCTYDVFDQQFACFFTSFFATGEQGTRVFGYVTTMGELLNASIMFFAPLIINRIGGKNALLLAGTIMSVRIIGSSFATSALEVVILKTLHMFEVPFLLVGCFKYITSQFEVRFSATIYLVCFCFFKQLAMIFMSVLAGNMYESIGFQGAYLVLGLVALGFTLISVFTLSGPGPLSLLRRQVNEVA
LacY mutant 32C/245C (I32C/N245C), sequence (P02920 whole entry I32C/N245C): as above
LacY mutant 35C/245C (H35C/N245C), sequence (P02920 whole entry H35C/N245C): as the sequence (P02920 whole entry I32C/N245C) above, with C32I, H35C counted along it
mutant 32C/245C LacY–Nb9065 complex in PL, sequence (P02920 whole entry I32C/N245C, one chain of several): as the sequence (P02920 whole entry I32C/N245C) above
I32C LacY, sequence (P02920 whole entry I32C): as the sequence (P02920 whole entry I32C/N245C) above, with C245N counted along it
N245C LacY, sequence (P02920 whole entry N245C): as the sequence (P02920 whole entry I32C/N245C) above, with C32I counted along it
H35C LacY, sequence (P02920 whole entry H35C): as the sequence (P02920 whole entry I32C/N245C) above, with C32I, H35C, C245N counted along it

O=[N+]([O-])c1ccc(O[C@H]2O[C@H](CO)[C@H](O)[C@H](O)[C@H]2O)cc1 [NPG, 4-nitrophenyl α-D-galactopyranoside]
kobs limit at high sugar concentrations [1, 6]: 40 to 50 s⁻¹ | koff (rate of NPG displacement by excess TDG) ([1]; DDM, cross-linked in the presence of Cu^2+): 9.1 ± 0.9 s⁻¹ | Kd [1, 7]: 68 µM | kon [1, 8]: 640000 ± 120000 M⁻¹ s⁻¹ | Kd [2]: 7 ± 1 µM | sugar binding (NPG displacement) ([2]; PL, cross-linked in the presence of Cu^2+, 400 μM NPG): no sugar binding | kobs (NPG binding rate measured directly, independent of NPG concentration) ([2]; PL, reducing conditions (TCEP), no Nb9065): 2.2 ± 0.4 s⁻¹ and 2 s⁻¹ | koff ([2]; read-out: koff (displacement rate)): 24 ± 3 s⁻¹ | kobs limit at high sugar concentrations [3, 6]: 40 to 50 s⁻¹ | Kd [3, 7]: 91 µM | kon [3, 8]: 700000 ± 160000 M⁻¹ s⁻¹ | kobs (sugar binding rate measured directly) (I32C LacY): 20 s⁻¹ | kobs (sugar binding rate measured directly) (H35C LacY): 33 s⁻¹ | kobs (sugar binding rate measured directly) (N245C LacY): 26 s⁻¹ | Kd [4]: 3 to 17 µM | koff [4]: 33 to 102 s⁻¹ | Kd [5]: 6 ± 2 µM | kon ([5]; read-out: kon from concentration dependence of binding rates measured directly): 3.7e+06 ± 200000 M⁻¹ s⁻¹ | Kd (WT LacY in PL; WT LacY in PL): 11 µM | koff (WT LacY in PL; WT LacY in PL): 111 s⁻¹ | kon estimated from displacement experiments (WT LacY in PL; WT LacY reconstituted into PL): 1e+07 M⁻¹ s⁻¹ | kobs (sugar binding rate, independent of sugar concentration) (WT LacY in PL; reconstituted WT LacY): 21 s⁻¹
